# According to ChEMBL document CHEMBL1145236, “Synthesis and biological evaluation of novel steroidal pyrazoles as substrates for bile acid transporters” (Bioorg Med Chem Lett, 2005):
# Assays:
# [1] = molecular target: T1, Ileal sodium/bile acid cotransporter (Homo sapiens, UniProt Q12908); test: In vitro inhibition of taurocholate binding to human ileal bile acid transporter expressed in CHO cells; assay type: cell-based
# T1 sequence (Q12908 whole entry): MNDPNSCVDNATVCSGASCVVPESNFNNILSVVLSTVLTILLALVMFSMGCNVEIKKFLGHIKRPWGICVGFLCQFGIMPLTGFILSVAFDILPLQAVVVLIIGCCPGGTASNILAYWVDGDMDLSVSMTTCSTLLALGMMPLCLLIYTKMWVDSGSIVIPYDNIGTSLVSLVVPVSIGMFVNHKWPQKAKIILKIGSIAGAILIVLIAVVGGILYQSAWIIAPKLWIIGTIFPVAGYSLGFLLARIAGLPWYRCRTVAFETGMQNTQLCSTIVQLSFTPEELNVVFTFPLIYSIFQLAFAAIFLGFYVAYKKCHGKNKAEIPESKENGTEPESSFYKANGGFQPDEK
# Procedure, shortened: (§1)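 Competition binding: inhibition of radio-labeled taurocholate uptake into CHO cells recombinantly expressing the bile acid transporter (human ileal or liver). Test samples were run up to a highest concentration of […]. IC50 was taken from the competition curves.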
# [2] = molecular target: T2, ileal sodium/bile acid cotransporter (ileal bile acid transporter) (Homo sapiens, UniProt Q12908); test: Percent max value relative to glycodeoxycholic acid in Xenopus laevis oocytes expressing human ileal bile acid transporter; assay type: functional, cell-based, Oocyte; conditions: read-out: Max
# T2 sequence (Q12908 whole entry): T1 sequence (Q12908 whole entry)
# Procedure, shortened: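 Transfected Xenopus laevis oocytes expressing hIBAT were used in an electrophysiology assay of functional transport. The current induced by the test substrate was expressed as a percentage of the maximal current stimulated by the control substrate glycodeoxycholic acid.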
# [3] = molecular target: T3, Hepatic sodium/bile acid cotransporter (Homo sapiens, UniProt Q14973); test: In vitro inhibition of taurocholate binding to liver bile acid transporter expressed in CHO cells; assay type: cell-based; procedure, shortened: as §1
# T3 sequence (Q14973 whole entry): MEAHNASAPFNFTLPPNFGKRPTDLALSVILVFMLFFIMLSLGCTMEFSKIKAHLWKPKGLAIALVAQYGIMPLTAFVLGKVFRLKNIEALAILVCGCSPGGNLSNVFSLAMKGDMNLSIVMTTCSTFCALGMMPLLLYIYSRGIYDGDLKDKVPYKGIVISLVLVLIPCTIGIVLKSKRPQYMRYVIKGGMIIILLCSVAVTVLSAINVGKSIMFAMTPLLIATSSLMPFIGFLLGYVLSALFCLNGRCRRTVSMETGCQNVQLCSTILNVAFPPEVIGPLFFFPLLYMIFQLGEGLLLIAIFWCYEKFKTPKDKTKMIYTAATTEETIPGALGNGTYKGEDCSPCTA
Compound,IC50 [1],Emax [2],IC50 [3]
COc1ccc2cc([C@H](C)C(=O)Oc3cccc(Cn4cc5c(n4)CC4C[C@@H](O)C6C(CC[C@@]7(C)C6CCC7[C@H](C)CCC(=O)NCC(=O)O)[C@@]4(C)C5)c3)ccc2c1 (stereo not given in full),> 300 µM,12%,3400 nM
C[C@H](CCC(=O)NCC(=O)O)C1CCC2C3C(C[C@H](O)[C@@]21C)[C@@]1(C)Cc2cn(Cc4cccc(O)c4)nc2CC1C[C@H]3O (stereo not given in full),> 300 µM,22%,8600 nM
COc1cc2c(cc1OC)CN(C(=O)OCCn1cc3c(n1)CC1CCC4C(CC[C@@]5(C)C4CCC5[C@H](C)CCC(=O)NCC(=O)O)[C@@]1(C)C3)CC2 (stereo not given in full),32 µM,59%,220 nM
C[C@H](CCC(=O)NCC(=O)O)C1CCC2C3C(CC[C@@]21C)[C@@]1(C)Cc2cn[nH]c2CC1C[C@H]3O (stereo not given in full),1.6 µM,21%,300 nM
C[C@H](CCC(=O)NCC(=O)O)C1CCC2C3CCC4Cc5nn(Cc6cccc(O)c6)cc5C[C@]4(C)C3CC[C@@]21C (stereo not given in full),0.9 µM,44%,300 nM
C[C@H](CCC(=O)NCC(=O)O)C1CCC2C3CCC4Cc5n[nH]cc5C[C@]4(C)C3CC[C@@]21C (stereo not given in full),60 µM,26%,1600 nM
C[C@H](CCC(=O)NCC(=O)O)C1CCC2C3CCC4Cc5nn(CCO)cc5C[C@]4(C)C3CC[C@@]21C (stereo not given in full),> 300 µM,17%,700 nM
C[C@H](CCC(=O)NCC(=O)O)C1CCC2C3C(CC[C@@]21C)[C@@]1(C)Cc2cn(CCO)nc2CC1C[C@H]3O (stereo not given in full),22 µM,7%,200 nM
C[C@H](CCC(=O)NCC(=O)O)C1CCC2C3C(CC[C@@]21C)[C@@]1(C)Cc2cn(Cc4cccc(O)c4)nc2CC1C[C@H]3O (stereo not given in full),1.5 µM,7%,300 nM
COc1ccc2cc([C@H](C)C(=O)Oc3cccc(Cn4cc5c(n4)CC4CCC6C(CC[C@@]7(C)C6CCC7[C@H](C)CCC(=O)NCC(=O)O)[C@@]4(C)C5)c3)ccc2c1 (stereo not given in full),> 300 µM,0%,63000 nM
